{"source": "paper PMC4618637", "about": "(Pharmacology Research & Perspectives, 2015)", "key": {"[1]": {"experiment": "Portal blood pharmacokinetics of TU-100 ingredients after single oral TU-100", "type": "in vivo, rat", "outline": "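Purchased male Sprague Dawley rats with hepatic portal vein catheters were fasted 16 h. They received oral TU-100 drug substance at 0.3 g/kg plus 2.4 g/kg maltose (n = 5). Portal plasma was sampled at 0.083, 0.25, 0.5, 1, 2, 4, 8 and 24 h and stored at −80°C. Samples were protein-precipitated with internal standard, optionally treated with β-glucuronidase (final 0.1 U/μL, pH 6.0, 37°C), then run on LC-MS/MS. Cmax and tmax were observed; AUC0–last was taken to the last detected time; values mean ± SD.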"}, "[2]": {"type": "in vivo, rat", "details": "for Effect of β-glucuronidase treatment on blood concentrations: rat blood, data not shown", "outline": "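Male Sprague Dawley rats (7 weeks, 274.2–317.7 g) were fasted 16 h and had jugular vein catheters placed 2 days earlier. Single oral TU-100 drug substance was given at 0.3 g/kg with 2.4 g/kg maltose (n = 5), or 0.9 g/kg with 7.2 g/kg maltose for 6G/6S. Plasma was taken at 0.083–24 h and analysed by LC-MS/MS after acetonitrile/methanol precipitation with internal standard. Cmax observed; AUC0–last; t1/2 = ln2/ke.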"}, "[3]": {"experiment": "Recovery of TU-100 ingredients in small intestinal luminal contents", "type": "in vivo, rat", "details": "for Effect of β-glucuronidase treatment on luminal amounts: rat small intestinal contents", "outline": "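Fasted male Sprague Dawley rats (n = 3 per time) were killed 0.083–4 h after oral TU-100 with maltose. The small intestine was ligated into quarters (sites 1–4, oral to anal), and contents were collected with cold water to 10 mL and stored at −80°C. Aliquots, with or without β-glucuronidase (final 0.1 U/μL, pH 6.0, 37°C), were mixed with HBSS/30% acetonitrile and internal standard, then analysed by LC-MS/MS. Amount per site was expressed as % of dosed ingredient; mean ± SD.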"}, "[4]": {"type": "in vivo", "details": "human ileal effluent 4 h after 5 g TU-100 oral", "outline": "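Subjects were 10 ileostomy patients (2 male, 8 female), with stoma made at least 2 weeks prior and normal small intestine by enteroscopy. Those given kampo medicine within 4 weeks were excluded. A new bag was fitted, then 5 g TU-100 drug product (0.42 g drug substance) was taken, followed by an unrestricted breakfast. Effluent was collected at 4 h and frozen at −80°C. Liquid–liquid extraction used pH 5.0 ammonium acetate/PEG, methanol and internal standard, with or without β-glucuronidase (final 0.1 U/μL, 37°C), before LC-MS/MS. Results were expressed as % of ingested amount.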"}, "[5]": {"details": "isotope-labeled 6S administered orally; ref Asami et al. [2010]; cited from earlier work"}, "[6]": {"details": "male, Sprague Dawley, rat, plasma from portal blood, po, 0.3 g/kg"}, "[7]": {"details": "male, Sprague Dawley, rat, plasma from peripheral blood, po, 0.9 g/kg"}, "[8]": {"details": "rat peripheral blood, oral TU-100 0.3 g/kg, untreated, mean ± SD, n = 5"}, "[9]": {"details": "all sites, all rats, all time points, data not shown"}, "[10]": {"details": "male, Sprague Dawley, rat, plasma from peripheral blood, po, 0.3 g/kg"}, "[11]": {"details": "site 3 and 4, at 30 min and 1 h (Fig. 2)"}, "[12]": {"details": "site 4, at 2 h and 4 h (Fig. 2)"}}, "note": "Read-outs that look alike come from different tables or passages of the source."}
{"smiles": "CCCCC[C@H](O)CC(=O)CCc1ccc(O)c(OC)c1", "note": "[6G, [6]-gingerol]", "values": [{"measurement": "AUC", "setting": "[1]; [6]", "value": "59.7 ± 40.4", "unit": "ng·h/mL"}, {"measurement": "AUC(0-t)", "setting": "[1]; [6]", "value": "59.7 ± 40.4", "unit": "ng·h/mL"}, {"measurement": "Cmax", "setting": "[1]; [6]", "value": "38.3 ± 31.8", "unit": "ng/mL"}, {"measurement": "Tmax", "setting": "[1]; [6]", "value": "1.31 ± 1.8", "unit": "h"}, {"measurement": "half-life", "setting": "[1]; [6]", "value": 1.79, "unit": "h"}, {"measurement": "Peak concentration of 6G and its conjugates relative to that of HAS", "setting": "[1]; rat portal blood", "value": "about one-fifth"}, {"measurement": "AUC", "setting": "[2]; [7]", "value": "0.974 ± 0.839", "unit": "ng·h/mL"}, {"measurement": "AUC(0-t)", "setting": "[2]; [7]", "value": "0.974 ± 0.839", "unit": "ng·h/mL"}, {"measurement": "Cmax", "setting": "[2]; [7]", "value": "0.676 ± 0.479", "unit": "ng/mL"}, {"measurement": "Tmax", "setting": "[2]; [7]", "value": "0.466 ± 0.857", "unit": "h"}, {"measurement": "6G in luminal contents as % of the ingested amount", "setting": "[3]; all sites, at 30 min (Fig. 3)", "value": "below 2%"}, {"measurement": "Unconjugated 6G in luminal contents as % of the ingested amount", "setting": "[3]; sites 3 and/or 4, after 1 h (Fig. 3)", "value": "2–3%"}, {"measurement": "% of ingested TU-100, Median", "setting": "[4]; β-glucuronidase treatment −", "value": "B.L.Q"}]}
{"smiles": "CCCCC/C=C/C(=O)CCc1ccc(O)c(OC)c1", "note": "[6S, [6]-shogaol]", "values": [{"measurement": "Portal blood levels of 6S and its conjugates relative to 6G/6G conjugates", "setting": "[1]; rat portal blood", "value": "approximately one tenth"}, {"measurement": "Concentrations of 6S and its conjugates in the portal blood", "setting": "[1]; rat portal blood after oral TU-100", "value": "below 20 ng/mL"}, {"measurement": "Presence of 6S and its conjugates in luminal contents", "setting": "[3]; all sites, all rats, all time points (Fig. 3)", "value": "virtually absent"}, {"measurement": "% of ingested TU-100, Max", "setting": "[4]; β-glucuronidase treatment +", "value": 0.8, "unit": "%"}, {"measurement": "% of ingested TU-100, Median", "setting": "[4]; β-glucuronidase treatment +", "value": 0.4, "unit": "%"}, {"measurement": "% of ingested TU-100, Median", "setting": "[4]; β-glucuronidase treatment −", "value": "B.L.Q"}, {"measurement": "Isotope labels recovered in the urine", "setting": "[5]", "value": "about 90%"}]}
{"smiles": "CCCCCCCCC[C@H](O)CC(=O)CCc1ccc(O)c(OC)c1", "note": "[10G, [10]-gingerol]", "values": [{"measurement": "% of ingested TU-100, Max", "setting": "[4]; β-glucuronidase treatment +", "value": 9.1, "unit": "%"}, {"measurement": "% of ingested TU-100, Median", "setting": "[4]; β-glucuronidase treatment +", "value": 4.3, "unit": "%"}, {"measurement": "% of ingested TU-100, Median", "setting": "[4]; β-glucuronidase treatment −", "value": "B.L.Q"}]}
{"smiles": "CCCCCCCCC/C=C/C(=O)CCc1ccc(O)c(OC)c1", "note": "[10S, [10]-shogaol]", "values": [{"measurement": "% of ingested TU-100, Max", "setting": "[4]; β-glucuronidase treatment +", "value": 3.5, "unit": "%"}, {"measurement": "% of ingested TU-100, Median", "setting": "[4]; β-glucuronidase treatment +", "value": 0.8, "unit": "%"}, {"measurement": "% of ingested TU-100, Median", "setting": "[4]; β-glucuronidase treatment −", "value": "B.L.Q"}]}
{"smiles": "C/C=C/C=C/C=C\\CC/C=C/C=C/C(=O)NCC(C)C", "note": "[GS, γ-sanshool]", "values": [{"measurement": "% of ingested TU-100, Max", "setting": "[4]; β-glucuronidase treatment −", "value": 68.1, "unit": "%"}, {"measurement": "% of ingested TU-100, Median", "setting": "[4]; β-glucuronidase treatment −", "value": 4.1, "unit": "%"}]}
{"smiles": "C/C=C/C=C/C=C\\CC/C=C/C(=O)NCC(C)(C)O", "note": "[HAS, hydroxy-α-sanshool]", "values": [{"measurement": "Effect of β-glucuronidase treatment on blood concentrations", "setting": "[2]", "value": "no effect"}, {"measurement": "AUCall", "setting": "[2]; [8]", "value": "951 ± 264", "unit": "ng·h/mL"}, {"measurement": "AUClast", "setting": "[2]; [8]", "value": "951 ± 264", "unit": "ng·h/mL"}, {"measurement": "Cmax", "setting": "[2]; [8]", "value": "778 ± 276", "unit": "ng/mL"}, {"measurement": "Tmax", "setting": "[2]; [8]", "value": "0.283 ± 0.209", "unit": "h"}, {"measurement": "t1/2", "setting": "[2]; [8]", "value": "3.01 ± 2.90", "unit": "h"}, {"measurement": "Time for blood concentration to reach almost 0", "setting": "[2]; rat portal and peripheral blood", "value": "≤ 5", "unit": "h"}, {"measurement": "Level in luminal contents as % of the ingested amount", "setting": "[3]; [9]", "value": "< 1", "unit": "%"}, {"measurement": "Level in small intestinal luminal contents", "setting": "[3]; [9]", "value": "below 10 μg/site"}, {"measurement": "% of ingested TU-100, Max", "setting": "[4]; β-glucuronidase treatment −", "value": 0.4, "unit": "%"}, {"measurement": "% of ingested TU-100, Median", "setting": "[4]; β-glucuronidase treatment −", "value": "B.L.Q"}]}
{"smiles": "C/C=C/C=C/C=C/CC/C=C/C(=O)NCC(C)(C)O", "note": "[HBS, hydroxy-β-sanshool]", "values": [{"measurement": "Effect of β-glucuronidase treatment on blood concentrations", "setting": "[2]", "value": "no effect"}, {"measurement": "Level in luminal contents as % of the ingested amount", "setting": "[3]; [9]", "value": "< 1", "unit": "%"}, {"measurement": "Level in small intestinal luminal contents", "setting": "[3]; [9]", "value": "below 10 μg/site"}, {"measurement": "% of ingested TU-100, Median", "setting": "[4]; β-glucuronidase treatment −", "value": "B.L.Q"}]}
{"smiles": "CC(C)=CCC[C@](C)(O[C@@H]1O[C@H](CO[C@@H]2O[C@H](CO)[C@@H](O)[C@H](O)[C@H]2O)[C@@H](O)[C@H](O)[C@H]1O)[C@H]1CC[C@]2(C)[C@@H]1[C@H](O)C[C@@H]1[C@@]3(C)CC[C@H](O[C@@H]4O[C@H](CO)[C@@H](O)[C@H](O)[C@H]4O[C@@H]4O[C@H](CO)[C@@H](O)[C@H](O)[C@H]4O)C(C)(C)[C@@H]3CC[C@]12C", "note": "[Rb1, ginsenoside Rb1]", "values": [{"measurement": "AUC", "setting": "[1]; [6]", "value": "28.7 ± 6.29", "unit": "ng·h/mL"}, {"measurement": "AUC(0-t)", "setting": "[1]; [6]", "value": "28.7 ± 6.29", "unit": "ng·h/mL"}, {"measurement": "Cmax", "setting": "[1]; [6]", "value": "2.1 ± 1.13", "unit": "ng/mL"}, {"measurement": "Tmax", "setting": "[1]; [6]", "value": "6 ± 2.31", "unit": "h"}, {"measurement": "Tmax", "setting": "[2]; male, Sprague Dawley, rat, plasma (peripheral and portal blood), oral, 0.3 g/kg", "value": "~4", "unit": "h"}, {"measurement": "AUC", "setting": "[2]; [10]", "value": "34.3 ± 12", "unit": "ng·h/mL"}, {"measurement": "AUC(0-t)", "setting": "[2]; [10]", "value": "34.3 ± 12", "unit": "ng·h/mL"}, {"measurement": "Cmax", "setting": "[2]; [10]", "value": "2.12 ± 0.759", "unit": "ng/mL"}, {"measurement": "Tmax", "setting": "[2]; [10]", "value": "4.8 ± 1.79", "unit": "h"}, {"measurement": "Effect of β-glucuronidase treatment on blood concentrations", "setting": "[2]", "value": "no effect"}, {"measurement": "Effect of β-glucuronidase treatment on luminal amounts", "setting": "[3]", "value": "did not have a significant effect"}, {"measurement": "Level in luminal contents as % of the ingested amount", "setting": "[3]; [11]", "value": "around 10%"}, {"measurement": "Level in luminal contents as % of the ingested amount", "setting": "[3]; [12]", "value": "~50", "unit": "%"}, {"measurement": "% of ingested TU-100, Max", "setting": "[4]; β-glucuronidase treatment −", "value": 77.5, "unit": "%"}, {"measurement": "% of ingested TU-100, Median", "setting": "[4]; β-glucuronidase treatment −", "value": 59.1, "unit": "%"}]}
{"smiles": "CC(C)=CCC[C@](C)(O[C@@H]1O[C@H](CO)[C@@H](O)[C@H](O)[C@H]1O)[C@H]1CC[C@]2(C)[C@@H]1[C@H](O)C[C@@H]1[C@@]3(C)CC[C@H](O)C(C)(C)[C@@H]3[C@@H](O[C@@H]3O[C@H](CO)[C@@H](O)[C@H](O)[C@H]3O)C[C@]12C", "note": "[Rg1, ginsenoside Rg1]", "values": [{"measurement": "Blood concentrations", "setting": "[2]; rat blood after oral TU-100", "value": "too low to obtain reliable data"}, {"measurement": "Effect of β-glucuronidase treatment on luminal amounts", "setting": "[3]", "value": "did not have a significant effect"}, {"measurement": "Level in luminal contents as % of the ingested amount", "setting": "[3]; [11]", "value": "around 10%"}, {"measurement": "Level in luminal contents as % of the ingested amount", "setting": "[3]; [12]", "value": "~30", "unit": "%"}, {"measurement": "% of ingested TU-100, Max", "setting": "[4]; β-glucuronidase treatment −", "value": 114.0, "unit": "%"}, {"measurement": "% of ingested TU-100, Median", "setting": "[4]; β-glucuronidase treatment −", "value": 91.5, "unit": "%"}]}
